From ChEMBL document CHEMBL1151903, “Unique behavior of 2,6-bis(bromomethyl)naphthalene as a highly active organic DNA crosslinking molecule” (Bioorg Med Chem, 2009)
Activity calls are given as the source filed them. No cut-off for these calls is given here.

Legend:
[1] = Stability in aqueous solution assessed as half life; type: physicochemical
Outline: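 Compound at final 10 µM in 0.01 M sodium phosphate buffer pH 7.4/MeCN (4:1). Decomposition followed by reversed-phase RP-18 HPLC with UV detection, eluting with MeCN–H2O or MeOH–H2O; half-life taken from the decomposition rate.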

Nucleic Acid [2] = assay: Induction of […] DNA interstrand crosslinking activity at 1 uM after 6 hrs by agarose gel electrophoresis; type: nucleic-acid assay
Outline: (§1)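 Linearized pBluescript plasmid DNA (460 ng) exposed to compound in DMSO at 37 °C for 6 h. DNA recovered by EtOH precipitation and lyophilized, then taken up in 1 mM EDTA in 30% aqueous DMSO. Heat-denatured at 95 °C for 5 min and ice-quenched. Run on 1% agarose gel and stained with ethidium bromide.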

Nucleic Acid [3] = assay: Induction of […] DNA interstrand crosslinking activity at 10 uM after 6 hrs by agarose gel electrophoresis; type: nucleic-acid assay; outline: as §1
[4] = system: Salmonella enterica subsp. enterica; assay: Mutagenic activity in Salmonella typhimurium TA92 assessed as crosslinking-associated increase in number of revertants after 2 days by Ames test; type: toxicity, organism-based; conditions: salmonella enterica subsp. enterica serovar typhimurium, 48 h
Outline: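 TA92 grown 15.5 h at 37 °C in nutrient broth/NaCl. Culture (0.1 mL) mixed with DMSO-diluted compound (50 µL) in 0.1 M sodium phosphate pH 7.4 and preincubated 20 min at 37 °C. Mixed into 0.6% soft agar and overlaid on minimal agar. Revertant colonies counted manually after 2 days at 37 °C; mean of six plates.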

[5] = system: Salmonella enterica subsp. enterica; assay: Mutagenic activity in Salmonella typhimurium TA100 assessed as crosslinking-associated increase in number of revertants after 2 days by Ames test; type: toxicity, organism-based; conditions: salmonella enterica subsp. enterica serovar typhimurium, 48 h
CCRF-HSB-2 = assay: Antiproliferative activity against human CCRF-HSB2 cells after 24 hrs by trypan blue exclusion assay; type: functional, cell-based; conditions: CCRF-HSB-2, 24 h
Outline: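 CCRF-HSB-2 cells in RPMI1640 with 10% fetal calf serum, 37 °C, 5% CO2, seeded at 3 × 10^5 cell/mL in 3 mL per well. Pre-incubated 24 h, then given compound as DMSO solution (3 µL per well) for 24 h. Trypan blue-excluding cells counted.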

Nucleic Acid [6] = assay: Induction of […] DNA interstrand crosslinking activity at > 100 uM after 6 hrs by agarose gel electrophoresis; type: nucleic-acid assay; outline: as §1

SMILES	half-life [1] [h]	Activity [4]	Activity [5]	further results
ClCc1ccc2cc(CCl)ccc2c1	0.95	–	–	–
BrCc1ccc(CBr)c2ccccc12	0.567	Active	Active	Activity (Nucleic Acid [2]): Active; Activity (Nucleic Acid [3]): Active
ClCc1ccc(CCl)c2ccccc12	5.5	–	–	–
BrCc1ccc2nc(CBr)ccc2c1	12.8	–	–	–
BrCc1ccc(CBr)c2ncccc12	10.5	–	–	–
BrCc1ccc2cc(CBr)ccc2c1	< 0.167	Active	Active	IC50 (CCRF-HSB-2): 4 µM; Activity (Nucleic Acid [6]): inactive
